Data on two compounds can be found in paper PMC7641989 (Nature biotechnology, 2020).

Structures are written as SMILES. Where a SMILES comes first, the peptide text is derived from it. [ ]: non-standard residue; d: D form.

Series [1] can be described thus: LC-MS SIM quantitation of peptide levels in feces. The format is in vivo, mouse. Particulars: pharmacokinetic and excretion studies, result in words. The method, boiled down:
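Intact test compound was measured in extracted feces by LC-MS selected ion monitoring of the parent ions. Standard curves came from two independent extractions. Fecal samples were taken at week 5 (n=4 mice per group) and measured in duplicate. Daily dry fecal output was weighed over 24 h in individually housed mice. Expected maximum fecal level was calculated from the 0.18 mM drinking-water concentration, water intake and fecal output.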

The subject of series [2] is WD-fed LDLr-/- mice. Description: Analysis of atherosclerosis. It is filed as in vivo, mouse. Particulars: completion of the 10-week study, en face staining, vs vehicle. A digest of the protocol:
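LDLr-/- mice, moved from chow to Western diet (15.8% fat, 1.25% cholesterol, no cholate) at 8–12 weeks, given test compound at 180 µM in drinking water (PBS pH 7.4, 1% sucrose; vehicle alone for controls) for 10 weeks. Lesions assessed by en face staining of the entire aorta and by aortic root sectioning. n=8 treated, 18 vehicle; mean ± SD, one-way ANOVA with Dunnett test.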

For series [3], the system named is WD-fed LDLr-/- mice. Description: In vivo safety during 10-week daily oral dosing. Also on record: species or system mouse. A digest of the protocol:
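Mice were weaned at 4 weeks and fed chow, then switched at 8–12 weeks to Western diet for 10 weeks. Test compound was dissolved by sonication in PBS (pH 7.4) with 1% sucrose, given ad libitum in drinking water at 180 µM and refreshed daily or every other day. Vehicle controls received PBS/1% sucrose. Liver enzyme activities in plasma were measured by enzymatic assays.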

Series [4] relates to WD-fed LDLr-/- mice. Description: Plasma total cholesterol in peptide-treated WD-fed mice. It is filed as in vivo, mouse. The method, boiled down: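 Western-diet-fed LDLr-/- mice received test compound at 180 µM in drinking water (PBS pH 7.4, 1% sucrose; vehicle controls) starting with the diet switch. Plasma total cholesterol was measured enzymatically at the two-week blood draw. Results given as mean ± SD.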

A short description of series [5]: Pharmacokinetics, LC-MS SIM quantitation in plasma. Particulars: pharmacokinetic and excretion studies, result in words. The format is in vivo, mouse.
Series [6] relates to gut microbiota from cecum of WD-fed LDLr-/- mice. Description: In vitro en masse gut microbiota screening assay. The format is cell-based, mouse. Particulars: en masse screen, result in words. A digest of the protocol: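 Cecal contents came from female LDLr-/- mice (8–10 weeks) fed WD for two weeks, pooled from 3 co-housed mice, with all steps anaerobic. The PBS suspension was diluted 1:12.5 in Chopped Meat Carbohydrate Broth and dosed with test compound at a final 16 or 64 µM. Ampicillin (4 µg/mL) and chloramphenicol (8 µg/mL) were controls. Samples ran 20 h at 37 °C with hourly OD600, then 16S sequencing gave genus-level Shannon diversity and the Bacteroidetes:Firmicutes ratio.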

The mark [7] stands for this setting: 10 weeks daily oral administration, n=7 treated mice.

Regarding `CC(C)C[C@@H]1NC(=O)[C@@H](Cc2c[nH]c3ccccc23)NC(=O)[C@H](CCCCN)NC(=O)[C@@H](Cc2c[nH]cn2)NC(=O)[C@H](CO)NC(=O)[C@@H](Cc2c[nH]cn2)NC(=O)[C@H](CCCCN)NC(=O)[C@@H](Cc2c[nH]c3ccccc23)NC1=O` [peptide 1] (cyclo([dW]L[dW]K[dH]S[dH]K)), in series [1], the “stability in the gut” value was “remain largely intact throughout the gut”. The “reduction of whole aorta atherosclerotic lesion area” value in series [2] stood at 37%. For the same compound, the “signs of discomfort or toxicity” value in series [3] (10-week daily-dosing regimen, ad libitum in the drinking water, ~35 mg/kg/day) was “no signs of discomfort or toxicity”. For the same compound, in series [3] (setting [7]), the “liver weights and spleen weights” value was “did not significantly differ from vehicle controls”; the “plasma levels of ALT and AST” value was “did not significantly differ from vehicle controls”. In series [3] (during the 10-week treatment, n=7 treated mice), the body weights entry was “did not differ from vehicle controls”. The “reduction of plasma total cholesterol compared to the untreated WD group” value in series [4] (two-week time point, oral in drinking water, ~35 mg/kg/day) was 37%. For the same compound, the oral systemic bioavailability result in series [5] was “non-absorbable (lack oral systemic bioavailability)”. Moreover, in series [6], the “remodeling of the microbiota community in vitro” value was “did remodel the microbiota community in vitro”.
As to `NC(=O)CC[C@@H]1NC(=O)[C@@H](Cc2c[nH]cn2)NC(=O)[C@H](Cc2c[nH]cn2)NC(=O)[C@@H](CCC(N)=O)NC(=O)[C@H](Cc2ccc(O)cc2)NC(=O)[C@@H](Cc2c[nH]c3ccccc23)NC(=O)[C@H](Cc2c[nH]c3ccccc23)NC(=O)[C@@H](Cc2ccccc2)NC1=O` [peptide 15] (cyclo(H[dH]Q[dF]W[dW]Y[dQ])), the “total plasma cholesterol compared to vehicle controls” value in series [4] (2-wk timepoint, oral dosing, result in words) is “did not reduce plasma total cholesterol levels”. Moreover, the “remodeling of the microbiota community in vitro” value in series [6] was “remodeled the gut microbiota in vitro, but not toward a CHD-like state”.
